The structures appear in SMILES notation.

This note sets out measurements from ChEMBL document CHEMBL1146501, “Microbial transformation of isosteviol and inhibitory effects on Epstein-Barr virus activation of the transformation products” (J Nat Prod, 2004).

Type in all cases: cell-based
Series [1] deals with Raji. The experiment in a line: Inhibition of 12-O-tetradecanoylphorbol-13-acetate-induced EBV-early antigen activation in human Raji cells assessed as EA activation at 500 molar ratio after 48 hrs relative to TPA. More on the design: scale not given: the % may be the effect or the level left. Particulars: human gammaherpesvirus 4. The method, boiled down:
(§1)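 EBV genome-carrying nonproducer Raji lymphoblastoid cells grown in 10% FBS RPMI 1640. Cells were incubated at 37 °C for 48 h with n-butyric acid (4 mM) and TPA (32 pmol, 20 ng/mL) in DMSO, plus test compound in DMSO. Smears were stained with EA-positive nasopharyngeal carcinoma patient sera and read by indirect immunofluorescence, counting ≥500 cells per assay, run twice. Average EA induction is expressed relative to butyrate+TPA control.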

For series [2], the system named is Raji. The experiment in a line: Inhibition of 12-O-tetradecanoylphorbol-13-acetate-induced EBV-early antigen activation in human Raji cells assessed as EA activation at 1000 molar ratio after 48 hrs relative to TPA. Also on record: scale not given: the % may be the effect or the level left. Particulars: human gammaherpesvirus 4. The method, boiled down:
as §1

The nature of series [3]: Cytotoxicity against human Raji cells assessed as cell viability at 1000 molar ratio by trypan blue assay. Particulars: read-out: Activity.
Series [4] deals with Raji. The experiment in a line: Inhibition of 12-O-tetradecanoylphorbol-13-acetate-induced EBV-early antigen activation in human Raji cells assessed as EA activation at 10 molar ratio after 48 hrs relative to TPA. More on the design: scale not given: the % may be the effect or the level left. The following applies: human gammaherpesvirus 4. The method, boiled down: as §1
In series [5] the test system is Raji. The experiment in a line: Inhibition of 12-O-tetradecanoylphorbol-13-acetate-induced EBV-early antigen activation in human Raji cells assessed as EA activation at 100 molar ratio after 48 hrs relative to TPA. The following applies: human gammaherpesvirus 4. More on the design: scale not given: the % may be the effect or the level left. Summed up:
as §1

Take `C[C@@]12CC[C@@H]3[C@@](CC1=O)(C2)C(=O)C[C@H]1[C@@]3(C)CCC[C@@]1(C)C(=O)O`: the Activity with Raji [1] is 35.1%; with Raji [2], 7.4%; in the series with Raji [4], 94.5%; in the series on Raji [5] it was 72.3%. Also, in series [3], the viability at 1000 molar ratio amounted to 60%.
`C[C@@]12C[C@H](O)[C@@H]3[C@@](CC[C@H]4[C@@]3(C)CCC[C@@]4(C)C(=O)O)(CC1=O)C2`: the Activity with Raji [1] stood at 39.8%; with Raji [2], 4%; in the series on Raji [4], 91%; with Raji [5], 74.1%. Besides, the viability at 1000 molar ratio in series [3] turned out to be 60%.
Regarding `CC1=C(/C=C/C(C)=C/C=C/C(C)=C/C=C/C=C(C)/C=C/C=C(C)/C=C/C2=C(C)CCCC2(C)C)C(C)(C)CCC1`, the Activity was 8.6% in the series on Raji [2] and 100% with Raji [4].
For the compound `C[C@@]12CCC[C@@](C)(C(=O)O)[C@H]1CC[C@@]13CC(=O)[C@@](CO)(CC[C@H]12)C3`, the Activity amounted to 42.6% in the series with Raji [1], 8.2% in the series on Raji [2], 95.7% in the series on Raji [4] and 77% in the series with Raji [5]. Further, in series [3], the viability at 1000 molar ratio was 60%.
On the same counts, the results for `C[C@@]12CCC[C@@](C)(C(=O)O)[C@H]1CC[C@]13CC(=O)[C@](C)(C1)[C@H](O)C[C@H]32` are 40%, 5.7%, 93.2%, 75.1% and 60%.
Consider `C[C@@]12CC[C@H]3[C@]4(C)CCC[C@@](C)(C(=O)O)[C@H]4C[C@H](O)[C@]3(CC1=O)C2`, for which the Activity in the series with Raji [1] was 41.7%; in the series on Raji [2] it was 6.9%; in the series on Raji [4], 94.6%; in the series with Raji [5] it was 76.3%. Besides, in series [3], the viability at 1000 molar ratio came out at 60%.
Regarding `C=C1C[C@@]23CC[C@H]4[C@@](C)(CCC[C@@]4(C)C(=O)O[C@@H]4O[C@H](CO)[C@@H](O)[C@H](O)[C@H]4O)[C@@H]2CC[C@]1(O[C@@H]1O[C@H](CO)[C@@H](O)[C@H](O)[C@H]1O[C@@H]1O[C@H](CO)[C@@H](O)[C@H](O)[C@H]1O)C3` [STEVIOSIDE], the Activity turned out to be 46.2% with Raji [1], 12.5% in the series with Raji [2], 100% in the series with Raji [4] and 78.9% in the series with Raji [5]. For the same compound, the viability at 1000 molar ratio in series [3] came out at 60%.
On the same counts, the results for `C[C@@]12CC[C@@H]3[C@@](CC[C@H]4[C@@]3(C)CCC[C@@]4(C)C(=O)O)(CC1=O)C2` [ISOSTEVIOL] are 46.7%, 12.3%, 98.8%, 80% and 60%.
